Our source for the deltaTm values is ChEMBL document CHEMBL2346582, “Guanidino anthrathiophenediones as G-quadruplex binders: uptake, intracellular localization, and anti-Harvey-Ras gene activity in bladder cancer cells” (J Med Chem, 2013).

Each structure is given as a SMILES string.

For the experiment, the species on record is Homo sapiens. The experiment can be described thus: Thermal stabilization of human telomeric G-quadruplex FAM-TTAGGGTTAGGGTTAGGGTTAGGG-TAMRA DNA assessed as change in melting temperature at 1:5 DNA:ligand ratio by FRET assay. The method in brief:
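FRET melting of 200 nM dual-labelled quadruplex in 50 mM Tris-HCl with KCl (100 mM for htelo and hras-1, 10 mM for KRAS and hras-2). Ligand at r = 5 ([ligand]/[quadruplex]; hras-2 tabulated at r = 4). Samples held 5 min at 20 °C, then heated 1 °C/min to 95 °C. ΔTM is the TM with ligand minus TM without ligand (±0.5 K). For hras-1 both biphasic transitions are given.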

Regarding `NCCOc1cc(C(=O)Nc2cc(OCCN)c3ccccc3n2)nc(C(=O)Nc2cc(OCCN)c3ccccc3n2)c1`, the deltaTm turned out to be 35 K.
